This is one part of a sample in which hits are shown more often than they occur.
bCat KO growth: beta-catenin-lacking colon tumor cell growth suppression | hit rate 1.5% among 140,000 | viability, % at 10 µM | HCT116 beta-catenin knockout viability, CellTiter-Glo, 60 h; active compounds read low;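 active means viability at or under a set limit, the compound median less 4 SD, cut at about 6% in these data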
HCT116 PTEN-null: suppresses growth of cells with PTEN deletion; HCT116 PTEN-null viability, CellTiter-Glo, 60 h; active compounds read low; AID 827; viability, % at 10 µM; hit rate 1.2% among 140,000;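 active means viability at or below a set limit, 4 SD under the median of all tested compounds, cut at about 3.7% in these data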;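 further: PTEN knockout HCT116 line with beta catenin targeted HCT116 as companion control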
Lung fibro prol: blocks proliferation of human lung fibroblasts | hit rate 1.1% among 85,000 | LL 47 human lung fibroblast viability, ATP luminescence; active compounds read low | viability, % at 10 µM | AID 719;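 active means viability at or below 50% in the single dose screen; inactive means viability above 50%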;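 further: compound exposure lasted 72 h before the ATP readout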
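Material: human lung fibroblast line LL 47, low passage; Evaluation: viability percentage against median untreated-cell control; Buffer or medium: 15% FBS in IMEM; Incubation: 72 h compound exposure at 37 °C after overnight plating; Dosing: 0.1% DMSO in all compound wells; Measured by: CellTiter-Glo luminescence.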
H69AR inhibit: growth inhibitors of human H69AR lung tumor cells. H69AR lung tumor viability, ATP luminescence, 72 h; active compounds read low. viability, % at 10 µM. hit rate 6% among 85,000;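 active means viability at or below 40%; inactive means viability above 40%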;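 further: multidrug resistant small cell line overexpressing MRP-1 efflux transporter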
HUVEC prolif 384: blocks proliferation of human endothelial cells; HUVEC proliferation, CellTiter-Glo luminescence, 72 h; active compounds read low; viability, % at 10 µM (by protocol); hit rate 1.1% among 86,000; AID 648;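 active means viability at or below 30%; inactive means viability above 30%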
A number is an active result; n = inactive; x = no result shown.

SMILES	bCat KO growth	HCT116 PTEN-null	Lung fibro prol	H69AR inhibit	HUVEC prolif 384
Cc1ccc(C)c(OCC(O)CN2CCC(CN3C(=O)c4cccc5cccc(c45)C3=O)CC2)c1 (centres undefined)	1.2	1.2	x	x	x
CCn1c2ccccc2c2cc(/C=N/n3cn[nH]c3=S)ccc21	n	n	n	15.2	n
CCc1ccc(NC(=O)CSc2nc3n[nH]c(C)c3c(=N)n2-c2cccc(OC)c2)cc1	n	n	n	10	n
COc1ccc2[nH]c3c(Cl)ncnc3c2c1	5.7	n	x	x	x
NCCc1ccc(O)c(O)c1	5.8	n	x	x	x
O=C(Oc1cccc2cccnc12)c1cccc(N2C(=O)C3C4CCC(C4)C3C2=O)c1 (centres undefined)	4.5	2.1	x	x	x
Cc1csc(NC(=O)CSc2nnc3c4ccccc4nc(C(C)(C)C)n23)n1	n	n	x	x	x
OC(C#Cc1ccccn1)c1cccs1 (centres undefined)	n	n	n	13	7.9
Cn1c(=O)c(C(=O)Nc2cnccn2)c(O)c2ccccc21	x	x	n	0.6	n
Cc1cc(C(C)(C)C)oc1C(=O)N(CC(=O)NC1CCCC1)Cc1ccccc1Cl	n	n	x	x	x
COc1cccc2c(=O)c(SC(F)(F)C(F)C(F)(F)F)c(C)[nH]c12 (centres undefined)	n	n	n	17	n
Cc1cccc(C)c1OCC(=O)Nc1oc(-c2ccccc2)c(-c2ccccc2)c1C#N	x	x	n	27	n
COc1cccc(CNC(=O)C2=C(C)C(=O)OC23CCC(C)CC3)c1 (centres undefined)	n	n	x	x	x
CC1CCN(c2nc(Cl)nc(Nc3ccc([N+](=O)[O-])cc3)n2)CC1	2.2	n	x	x	x
COc1cc2c(cc1OC)C(C1C(=O)CCCC1=O)N(C(=O)CCl)CC2 (centres undefined)	n	n	x	x	x
O=C(O)c1cc(-c2ccc3c(c2)OCO3)nc2ccccc12	n	n	n	n	n
Cc1cc2c(N=NC(=O)CCc3ccccc3)c(O)[nH]c2cc1Br	n	n	x	x	x
O=[N+]([O-])c1cccnc1NCCNc1ncc(C(F)(F)F)cc1Cl	n	n	x	x	x
CCOc1ccc2nc(NC(=O)CN3CCC(n4nnc5cc(C(F)(F)F)ccc54)CC3)sc2c1	n	n	n	37.8	n
COc1ccc2c(c1)Cc1sc(NC(=O)c3ccccc3)nc1-2	n	n	n	11.0	n
COC(=O)C1=C(C)NC(=O)/C1=C\c1cc(C)n(-c2c(C)cccc2C)c1C	n	n	n	n	27
COc1ccc(C(=O)NCC(=O)OCc2csc(-c3ccccc3)n2)cc1	n	n	x	x	x
Cc1ccc(NCC(=O)Nc2cccc(S(=O)(=O)N(C)C)c2)c(Cl)c1	n	n	x	x	x
O=C(CSc1ccc(-c2ccc(F)cc2)nn1)N1CCN(c2ccccc2)CC1	n	n	x	x	x
COc1ccc(NC(=O)c2cc3c(s2)CCC(C)C3)cc1S(=O)(=O)N1CCOCC1 (centres undefined)	n	n	x	x	x
SMILES	bCat KO growth	HCT116 PTEN-null	Lung fibro prol	H69AR inhibit	HUVEC prolif 384
CC(C)Oc1ccc(C(=O)Nc2ccc(C(F)(F)F)n(C)c2=O)cc1	n	n	x	x	x
COc1ccc(N(C)S(=O)(=O)c2cccc3cccnc23)c(OC)c1	n	n	n	16.7	n
Cc1cccc(N(C)C(=O)c2cc3cc4ccc(C)cc4nc3o2)c1	n	n	n	18.6	n
CC1CN(c2nc3c(c(=O)n(Cc4ccc(Cl)c(Cl)c4)c(=O)n3C)n2C)CC(C)O1 (centres undefined)	n	n	n	n	n
O=C(Nc1ccc2oc(-c3ccccc3F)nc2c1)c1ncn[nH]1	n	n	x	x	x
O=Cc1c(Sc2ccccn2)nc2ccccn2c1=O	n	n	n	22	n
CCCc1nnc(NC(=O)Cn2cnc3ccccc3c2=O)s1	n	n	x	x	x
CCCC(=O)Nc1cccc(-c2nc3ccccc3o2)c1	n	n	n	n	n
Cc1ccc2nc3sc(-c4nnc(-c5ccccc5[N+](=O)[O-])o4)c(N)c3cc2c1	n	n	x	x	x
CCOC(=O)c1ccc(N2Cc3ccccc3C2=N)cc1	n	n	x	x	x
Cc1cccc2c(SCC(=O)NCC3CCCO3)nc(-c3ccc(F)cc3)nc12 (centres undefined)	n	n	x	x	x
Cc1cc(C2=CC(C)(c3cc(C)oc3C)Nc3nc(C(F)(F)F)nn32)c(C)o1 (centres undefined)	n	n	n	3.2	n
OC1CCN(c2c3c(nc4cc(-c5cccc(F)c5)nn24)CCCC3)CC1	n	n	n	n	n
CCOC(=O)c1cc2sc(C)cc2n1CC(=O)N1CCOCC1	n	n	n	n	n
CCC(C(=O)OCC(=O)Nc1ccc(SC(F)F)cc1)c1ccccc1 (centres undefined)	n	n	x	x	x
CCCOc1c(OC)cccc1C1CC(=O)Nc2cc3c(cc21)OCO3 (centres undefined)	n	n	n	17	n
CC1CCN(S(=O)(=O)c2ccc(S(=O)(=O)N3CCC4(CC3)OCCO4)cc2)CC1	n	n	x	x	x
COc1ccc(OC)c(C2C=C(c3ccc(C)c(C)c3)Nc3nnnn32)c1 (centres undefined)	n	n	n	14	n
Cc1cc(NC(=O)CSc2cn(CCNC(=O)c3ccc(Cl)cc3)c3ccccc23)no1	n	n	n	n	n
CC(C)C(C)(C#N)NC(=O)CSc1nnc(C(F)(F)F)n1C (centres undefined)	n	n	n	n	n
N#C/C(=C/c1ccc(-c2ccc(S(N)(=O)=O)cc2)o1)C(=O)Nc1ccccc1	n	n	x	x	x
Cc1cnc(C(=O)Nc2cccc3cccnc23)cn1	n	n	43.2	3.6	5.1
Cc1cc(=O)n2c3c(sc2n1)C(=O)N(Cc1ccccc1)C3=O	n	n	n	1.1	n
Cc1ccc2nc3c(cc(C(N)=S)c(=N)n3CCCOC(C)C)c(=O)n2c1	n	n	n	n	n
CCCOc1c(OC)cccc1C1CC(=O)Nc2cc3c(cc21)OCCO3 (centres undefined)	n	n	n	15	n
SMILES	bCat KO growth	HCT116 PTEN-null	Lung fibro prol	H69AR inhibit	HUVEC prolif 384
Cc1ccc(C(=O)CSc2nnc(-c3ccc4[nH]c(C)c(C)c4c3)o2)cc1C	4.2	2.1	x	x	x
O=C(Nc1nnc(-c2ccc3c(c2)CCCC3)o1)C1CCCCC1	n	n	n	n	n
O=C(c1ccco1)N1CCN(C(=O)N2c3ccccc3Sc3ccccc32)CC1	n	n	n	31.9	n
CN(C)c1ccc(N/C=C/C(=O)c2ccco2)cc1	n	n	n	n	n
Cc1nc([N+](=O)[O-])c(N2CCN(Cc3ccccc3)CC2)n1Cc1ccccc1	n	n	n	n	n
Cc1ccc(Nc2cc(C)nc3nnnn23)cc1	n	n	n	n	n
CN(C)CCCN1c2ccccc2CCc2ccc(Cl)cc21	1.7	1.6	n	n	n
CNC(=O)c1ccc(-c2sc3nc(N4CCOCC4)c4c(c3c2N)CCCC4)o1	n	n	n	21	n

Assay outcomes as filed in PubChem.
